# Activity calls are given as the source filed them. The rule behind the calls is not given here.
# Tests used:
# [1] = organism: Felis catus; experiment: In vitro inhibition of HCO3- stimulated swelling in cat cerebrocortical tissue slice; assay type: functional; settings: read-out: I 50
# Outline: (§1)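 Cat cerebral cortex slices (~150 mg, 0.5 mm) incubated aerobically 60 min at 37 °C in K+-rich (27 mM) Hepes-buffered saline-glucose with test compound as Na salt. HCO3- (NaHCO3 or TEAB) added from sidearm at 20 min to 10 mM final; HCO3- flasks gassed with 2.5% CO2/97.5% O2. Swelling by reweighing; Na+/K+ by flame photometry, Cl- by amperometric titration. Units: per g initial fresh weight; means ± SE, Student's t test.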
# [2] = Distribution coefficient (D %) between octanol and buffer of pH 7.4; assay type: physicochemical; settings: octanol/water
# [3] = Dissociation constant (pKa) (determined in 30% EtOH); assay type: physicochemical
# [4] = organism: Canis familiaris; experiment: Relative salidiuretic efficacy was scored in dog; inactive; assay type: functional, organism-based; settings: Canis lupus familiaris; Urine
# [5] = organism: Pan troglodytes; experiment: Relative salidiuretic efficacy was scored in chimpanzee; moderate; assay type: functional, organism-based; settings: Urine
# [6] = organism: Canis familiaris; experiment: Relative salidiuretic efficacy was scored in dog; Marginal; assay type: functional, organism-based; settings: Canis lupus familiaris; Urine
# [7] = organism: Rattus norvegicus; experiment: Relative salidiuretic efficacy was scored in Rat; Marginal; assay type: functional, organism-based; settings: Urine
# [8] = organism: Felis catus; experiment: In vitro inhibition of HCO3- stimulated swelling in cat cerebrocortical tissue slice; At no concentration was swelling inhibited 100%; assay type: functional; settings: read-out: I 50; outline: as §1
# [9] = organism: Rattus norvegicus; experiment: Relative salidiuretic efficacy was scored in Rat; weak; assay type: functional, organism-based; settings: Urine
SMILES,IC50 [1],Distribution [2],pKa [3],Relative salidiuretic activity [4],Relative salidiuretic activity [5],Relative salidiuretic activity [6],Relative salidiuretic activity [7],IC50 [8],Relative salidiuretic activity [9]
CC1(Cc2ccccc2)Cc2cc(OCCCC(=O)O)c(Cl)c(Cl)c2C1=O (racemic),> 100000 nM,99.5%,6.3,,,,,,
CC1(c2ccccc2)Cc2cc(OCCCC(=O)O)c(Cl)c(Cl)c2C1=O (racemic),,99%,6.4,inactive,,,,,
CC1(C2CCCC2)Cc2cc(OCc3ccc(C(=O)O)cc3)c(Cl)c(Cl)c2C1=O (racemic),> 10000 nM,100%,6.2,,,,,,
CC1(Cc2ccccc2)Cc2cc(OCC(=O)O)c(Cl)c(Cl)c2C1=O (racemic),1 nM,91%,3.8,,Marginal,Marginal,Marginal,,
CC1(C2CCCC2)Cc2cc(OC3(C(=O)O)CCC3)c(Cl)c(Cl)c2C1=O (racemic),,98.6%,3.8,,,,,1000 nM,
CCCCC1(C2CCCC2)Cc2cc(OCC(=O)O)c(Cl)c(Cl)c2C1=O (racemic),3 nM,99%,3.9,,,,,,weak
CCC1(C2CCCC2)Cc2cc(OCCCC(=O)O)c(Cl)c(Cl)c2C1=O (racemic),> 10 nM,98.7%,3.8,,,,Marginal,,

# From ChEMBL document CHEMBL1122058, “Agents for the treatment of brain injury. 1. (Aryloxy)alkanoic acids” (J Med Chem, 1982)
